Binding affinity, Relative potency and IC50 data for 16 molecules are collected here from ChEMBL document CHEMBL1129501 (J Med Chem, 1996).

Experiment [1] has as its target Estrogen receptor (Rattus norvegicus) (UniProt P06211+Q62986).
Experiment [2] addresses T1, Phosphodiesterase 1 (Homo sapiens, UniProt P54750+Q01064+Q14123). Briefly: Antagonistic potency against calmodulin-dependent cyclic AMP phosphodiesterase relative to Idoxifene. In kind it is functional. The conditions noted are these: Canis lupus familiaris.
The target in experiment [3] is T1, Phosphodiesterase 1. Kind of experiment: Inhibitory activity against calmodulin-dependent Phosphodiesterase was reported. It is filed as protein assay, Canis lupus familiaris. In a few lines:
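Calmodulin-dependent cAMP phosphodiesterase, 8-[3H]-cAMP substrate. Tritiated AMP converted to adenosine with snake venom 5'-nucleotidase. Nucleosides separated from substrate on Dowex anion exchanger, eluted with 3 mM acetic acid. Basal calmodulin-independent activity measured with 1 mM EGTA. Compounds in DMSO at several concentrations. IC50 against calmodulin-dependent activity, mean of triplicates ± standard error.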

For experiment [4], the target named is T1, Phosphodiesterase 1. Briefly: Antagonistic potency against calmodulin-dependent cyclic AMP phosphodiesterase relative to 4-Iodotamoxifen. In kind it is functional. The settings on record: Canis lupus familiaris.

As usually defined, the IC50 is the concentration at which inhibition is half-maximal. Read a low IC50 as greater potency in that assay. As for `CC/C(=C(\c1ccc(I)cc1)c1ccc(OCCCN2CCCC2)cc1)c1ccccc1`, in experiment [1], the Binding affinity is 23. Moreover, the Relative potency on Phosphodiesterase 1 [2] stood at 1.4. The same molecule gave an IC50 against Phosphodiesterase 1 [3] of 1100 nM.
For the molecule `CC/C(=C(\c1ccc(I)cc1)c1ccc(OCCN2CCCC2)cc1)c1ccccc1` [IDOXIFENE], the half-maximal inhibitory concentration (IC50) against Phosphodiesterase 1 [3] stood at 1500 nM.
On to `CC/C(=C(\c1ccc(I)cc1)c1ccc(OCCCCCCCCCCN(C)C)cc1)c1ccccc1`, for which the Relative potency at Phosphodiesterase 1 [4] worked out at 1.9. The Binding affinity in experiment [1] was determined as 0.4. The molecule further returned an IC50 on Phosphodiesterase 1 [3] of 1200 nM.
The corresponding values for `CC/C(=C(\c1ccc(I)cc1)c1ccc(OCCCCCCN(C)C)cc1)c1ccccc1` are 5.8, 8 and 400 nM.
With `CC/C(=C(\c1ccc(I)cc1)c1ccc(OCCCCCCCCCCN2CCCC2)cc1)c1ccccc1`, the Binding affinity in experiment [1] came to 0.4. The Relative potency at Phosphodiesterase 1 [2] came out at 0.9. The molecule also had an IC50 on Phosphodiesterase 1 [3] of 1600 nM.
On the same counts, the results for `CC/C(=C(\c1ccc(I)cc1)c1ccc(OCCCCCCCCCN2CCCC2)cc1)c1ccccc1` are 1.5, 7.5 and 200 nM.
`CC/C(=C(\c1ccc(I)cc1)c1ccc(OCCCCN(C)C)cc1)c1ccccc1` gave a Relative potency on Phosphodiesterase 1 [4] of 1.1. This molecule displayed a Binding affinity in experiment [1] of 25. Moreover, the IC50 on Phosphodiesterase 1 [3] was 2200 nM.
For the molecule `CC/C(=C(\c1ccc(I)cc1)c1ccc(OCCCCCCCCN(C)C)cc1)c1ccccc1`, the Relative potency on Phosphodiesterase 1 [4] was determined as 7.7. Further, the Binding affinity in experiment [1] amounted to 2. Also, the IC50 at Phosphodiesterase 1 [3] was found to be 300 nM.
The corresponding values for `CC/C(=C(\c1ccc(I)cc1)c1ccc(OCCCN(C)C)cc1)c1ccccc1` are 1.2, 8 and 2000 nM.
In experiment [1], `CC/C(=C(\c1ccc(I)cc1)c1ccc(OCCCCCCN2CCCC2)cc1)c1ccccc1` gave a Binding affinity of 4. At Phosphodiesterase 1 [2], this molecule had a Relative potency of 3. On Phosphodiesterase 1 [3], this molecule had an IC50 of 500 nM.
On the same counts, the results for `CC/C(=C(\c1ccc(I)cc1)c1ccc(OCCCCCN2CCCC2)cc1)c1ccccc1` are 8, 1.9 and 800 nM.
The molecule `CC/C(=C(\c1ccc(I)cc1)c1ccc(OCCCCCCCN2CCCC2)cc1)c1ccccc1` showed a Binding affinity in experiment [1] of 3. Besides, on Phosphodiesterase 1 [2], the Relative potency worked out at 7.5. The same molecule registered an IC50 against Phosphodiesterase 1 [3] of 200 nM.
For the molecule `CC/C(=C(\c1ccc(I)cc1)c1ccc(OCCN(C)C)cc1)c1ccccc1`, the Relative potency at Phosphodiesterase 1 [4] amounted to 1. The Binding affinity in experiment [1] was found to be 8. Besides, the IC50 on Phosphodiesterase 1 [3] was found to be 2300 nM.
Molecule `CC/C(=C(\c1ccc(I)cc1)c1ccc(OCCCCN2CCCC2)cc1)c1ccccc1` yielded a Binding affinity in experiment [1] of 9. The molecule further registered a Relative potency at Phosphodiesterase 1 [2] of 1.5. In addition, the IC50 at Phosphodiesterase 1 [3] came out at 1000 nM.
On the same counts, the results for `CC/C(=C(\c1ccc(I)cc1)c1ccc(OCCCCCCCCN2CCCC2)cc1)c1ccccc1` are 3.5, 7.5 and 200 nM.
`CC/C(=C(\c1ccc(I)cc1)c1ccc(OCCCCCN(C)C)cc1)c1ccccc1` gave a Relative potency on Phosphodiesterase 1 [4] of 3.8. The molecule also yielded a Binding affinity in experiment [1] of 6. This molecule also displayed a concentration for half-maximal inhibition (IC50) against Phosphodiesterase 1 [3] of 600 nM.
